Converted amounts (≈) assume the structure as drawn. The source made the active and inactive calls. No cut-off for these calls is given here.
Experiments:
Rhizopus arrhizus [1] = test: Antifungal activity against drug-susceptible Rhizopus oryzae UTHSC 06-3913 by broth microdilution method; assay type: functional
In short: (§1)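 Posaconazole MIC in ug/ml, determined by broth microdilution following the CLSI guidelines for moulds (M38-A2).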

Rhizopus arrhizus [2] = test: Antifungal activity against drug-susceptible Rhizopus oryzae UTHSC 06-1351 by broth microdilution method; assay type: functional; in short: as §1
Rhizopus arrhizus [3] = test: Antifungal activity against drug-susceptible Rhizopus oryzae UTHSC 02-439 by broth microdilution method; assay type: functional
In short: (§2)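 Broth microdilution MIC in µg/ml, run per the CLSI (formerly NCCLS) guideline for filamentous fungi, M38-A2.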

Rhizopus arrhizus [4] = test: Antifungal activity against drug-susceptible Rhizopus oryzae UTHSC 03-2970 by broth microdilution method; assay type: functional; in short: as §2
Rhizopus arrhizus [5] = test: Antifungal activity against drug-susceptible Rhizopus oryzae UTHSC 06-434 by broth microdilution method; assay type: functional; in short: as §1
Rhizopus arrhizus [6] = test: Antifungal activity against drug-susceptible Rhizopus oryzae UTHSC 06-1301 by broth microdilution method; assay type: functional; in short: as §1
Rhizopus arrhizus [7] = test: Antifungal activity against drug-intermediate Rhizopus oryzae UTHSC 05-114 by broth microdilution method; assay type: functional; in short: as §2
Rhizopus arrhizus [8] = test: Antifungal activity against drug-susceptible Rhizopus oryzae UTHSC 06-89 at 5 ug by disk diffusion assay; assay type: functional; details: read-out: DIZ
Rhizopus arrhizus [9] = test: Antifungal activity against drug-susceptible Rhizopus oryzae UTHSC 04-1613 at 5 ug by disk diffusion assay; assay type: functional; details: read-out: DIZ
In short: (§3)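 Neo-Sensitabs tablet diffusion on Mueller-Hinton agar, following guidelines for molds; 9 mm tablets containing 5 µg posaconazole; inhibition zone diameter measured in mm; zone breakpoints applied at 24 h.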

Rhizopus arrhizus [10] = test: Antifungal activity against drug-susceptible Rhizopus oryzae UTHSC 04-2159 at 5 ug by disk diffusion assay; assay type: functional; details: read-out: DIZ; in short: as §3
Rhizopus arrhizus [11] = test: Antifungal activity against drug-susceptible Rhizopus oryzae UTHSC 2868 at 5 ug by disk diffusion assay; assay type: functional; details: read-out: DIZ
Rhizopus arrhizus [12] = test: Antifungal activity against drug-susceptible Rhizopus oryzae UTHSC 05-2975 at 5 ug by disk diffusion assay; assay type: functional; details: read-out: DIZ
In short: (§4)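 Neo-Sensitabs tablet diffusion on Mueller-Hinton agar, run per the mould guidelines. Tablets are 9 mm in diameter and carry 5 ug posaconazole. The read-out is the inhibition zone diameter in mm.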

Rhizopus arrhizus [13] = test: Antifungal activity against drug-susceptible Rhizopus oryzae UTHSC 05-197 at 5 ug by disk diffusion assay; assay type: functional; details: read-out: DIZ; in short: as §3
Rhizopus arrhizus [14] = test: Antifungal activity against drug-susceptible Rhizopus oryzae UTHSC 02-439 at 5 ug by disk diffusion assay; assay type: functional; details: read-out: DIZ
In short: (§5)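 Neo-Sensitabs tablet diffusion on Mueller-Hinton agar, following the guidelines for molds. Tablets were 9 mm in diameter and held 5 µg of drug. The read-out was inhibition zone diameter in mm.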

Rhizopus arrhizus [15] = test: Antifungal activity against drug-susceptible Rhizopus oryzae UTHSC 03-511 at 5 ug by disk diffusion assay; assay type: functional; details: read-out: DIZ; in short: as §3
Rhizopus arrhizus [16] = test: Antifungal activity against drug-susceptible Rhizopus oryzae UTHSC 05-1817 at 5 ug by disk diffusion assay; assay type: functional; details: read-out: DIZ; in short: as §3
Rhizopus arrhizus [17] = test: Antifungal activity against drug-susceptible Rhizopus oryzae UTHSC 06-434 at 5 ug by disk diffusion assay; assay type: functional; details: read-out: DIZ; in short: as §4
Rhizopus arrhizus [18] = test: Antifungal activity against drug-susceptible Rhizopus oryzae UTHSC 06-1301 at 5 ug by disk diffusion assay; assay type: functional; details: read-out: DIZ; in short: as §4
Rhizopus arrhizus [19] = test: Antifungal activity against drug-susceptible Rhizopus oryzae UTHSC 06-3827 at 5 ug by disk diffusion assay; assay type: functional; details: read-out: DIZ; in short: as §4
Rhizopus arrhizus [20] = test: Antifungal activity against drug-intermediate Rhizopus oryzae UTHSC 07-365 at 5 ug by disk diffusion assay; assay type: functional; details: UTHSC 07-365, read-out: DIZ; in short: as §5
Rhizopus arrhizus [21] = test: Antifungal activity against drug-intermediate Rhizopus oryzae UTHSC 03-285 at 5 ug by disk diffusion assay; assay type: functional; details: read-out: DIZ; in short: as §5
Rhizopus arrhizus [22] = test: Antifungal activity against drug-intermediate Rhizopus oryzae UTHSC 05-114 at 5 ug by disk diffusion assay; assay type: functional; details: read-out: DIZ; in short: as §5
Rhizopus arrhizus [23] = test: Antifungal activity against drug-susceptible Rhizopus oryzae UTHSC 06-3913 after 24 to 48 hrs; assay type: functional
In short: (§6)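 Minimum fungicidal concentration taken from the broth microdilution plates. From each well with complete inhibition (optically clear), 20 ul is plated on potato dextrose agar. Plates are incubated at 35°C for 24 to 48 h. The MFC is the lowest drug concentration giving no growth.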

Rhizopus arrhizus [24] = test: Antifungal activity against drug-susceptible Rhizopus oryzae UTHSC 04-278 after 24 to 48 hrs; assay type: functional
In short: (§7)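 Minimum fungicidal concentration: 20 µl from each microdilution well showing complete inhibition (optically clear) plated on potato dextrose agar, incubated 35°C for 24 to 48 h; MFC taken as lowest drug concentration giving no growth.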

Rhizopus arrhizus [25] = test: Antifungal activity against drug-susceptible Rhizopus oryzae UTHSC 04-443 after 24 to 48 hrs; assay type: functional; in short: as §7
Rhizopus arrhizus [26] = test: Antifungal activity against drug-susceptible Rhizopus oryzae UTHSC 04-1241 after 24 to 48 hrs; assay type: functional; in short: as §7
Rhizopus arrhizus [27] = test: Antifungal activity against drug-susceptible Rhizopus oryzae UTHSC 04-2459 after 24 to 48 hrs; assay type: functional; in short: as §7
Rhizopus arrhizus [28] = test: Antifungal activity against drug-susceptible Rhizopus oryzae UTHSC 06-1080 after 24 to 48 hrs; assay type: functional; in short: as §6
Rhizopus arrhizus [29] = test: Antifungal activity against drug-susceptible Rhizopus oryzae UTHSC 05-2975 after 24 to 48 hrs; assay type: functional; in short: as §7
Rhizopus arrhizus [30] = test: Antifungal activity against drug-susceptible Rhizopus oryzae UTHSC 02-439 after 24 to 48 hrs; assay type: functional
Rhizopus arrhizus [31] = test: Antifungal activity against drug-susceptible Rhizopus oryzae UTHSC 06-2457 after 24 to 48 hrs; assay type: functional; in short: as §6
Rhizopus arrhizus [32] = test: Antifungal activity against drug-susceptible Rhizopus oryzae UTHSC 05-2447 after 24 to 48 hrs; assay type: functional; in short: as §7
Rhizopus arrhizus [33] = test: Antifungal activity against drug-susceptible Rhizopus oryzae UTHSC 06-3827 after 24 to 48 hrs; assay type: functional; in short: as §6
Rhizopus arrhizus [34] = test: Antifungal activity against drug-intermediate Rhizopus oryzae UTHSC 03-285 after 24 to 48 hrs; assay type: functional
Rhizopus arrhizus [35] = test: Antifungal activity against drug-susceptible Rhizopus oryzae UTHSC 02-2882 infected in OF1 mouse assessed as reduction in brain fungal load at 10-30 mg/kg, po bid treated 24 hrs after fungal infection; assay type: functional, organism-based
In short: (§8)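 Tissue burden in immunosuppressed male OF1 mice, using cyclophosphamide 200 mg/kg i.p. plus 5-fluorouracil 150 mg/kg i.v. on day −1. Mice received 2 × 10^4 CFU i.v. by tail vein, then oral gavage at 10, 20 or 30 mg/kg BID from 24 h post-challenge, with ceftazidime cover; untreated controls. Groups of 10 were killed on day 4. Kidneys and brains were homogenized in 2 ml saline, serially diluted 10-fold, plated on PDA and counted after 24 h at 35°C.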

Rhizopus arrhizus [36] = test: Antifungal activity against drug-susceptible Rhizopus oryzae UTHSC 03-511 infected in OF1 mouse assessed as reduction in kidney fungal load at 10-30 mg/kg, po bid; assay type: functional, organism-based
In short: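 Immunosuppressed male OF1 mice (cyclophosphamide 200 mg/kg i.p. plus 5-fluorouracil 150 mg/kg i.v., day −1) infected i.v. with 2 × 10^4 CFU; oral gavage twice daily from 24 h post-challenge; 10 mice/group killed day 4; kidneys homogenized in 2 ml saline, 10-fold dilutions plated on potato dextrose agar, 24 h at 35°C for CFU.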

Rhizopus arrhizus [37] = test: Antifungal activity against drug-intermediate Rhizopus oryzae UTHSC 05-3032 infected in OF1 mouse assessed as reduction in brain fungal load at 10-30 mg/kg, po bid treated 24 hrs after fungal infection; assay type: functional, organism-based; in short: as §8

SMILES: CC[C@@H]([C@H](C)O)n1ncn(-c2ccc(N3CCN(c4ccc(OC[C@@H]5CO[C@@](Cn6cncn6)(c6ccc(F)cc6F)C5)cc4)CC3)cc2)c1=O [POSACONAZOLE]
- MIC (Rhizopus arrhizus [1]): 0.5 µg/mL (≈ 0.713 µM)
- MIC (Rhizopus arrhizus [2]): 0.25 µg/mL (≈ 0.357 µM)
- MIC (Rhizopus arrhizus [3]): 0.25 µg/mL (≈ 0.357 µM)
- MIC (Rhizopus arrhizus [4]): 1 µg/mL (≈ 1.43 µM)
- MIC (Rhizopus arrhizus [5]): 1 µg/mL (≈ 1.43 µM)
- MIC (Rhizopus arrhizus [6]): 0.5 µg/mL (≈ 0.713 µM)
- MIC (Rhizopus arrhizus [7]): 2 µg/mL (≈ 2.85 µM)
- zone of inhibition at 5 µg/disc (Rhizopus arrhizus [8]): 23 mm
- zone of inhibition at 5 µg/disc (Rhizopus arrhizus [9]): 22 mm
- zone of inhibition at 5 µg/disc (Rhizopus arrhizus [10]): 20 mm
- zone of inhibition at 5 µg/disc (Rhizopus arrhizus [11]): 19 mm
- zone of inhibition at 5 µg/disc (Rhizopus arrhizus [12]): 20 mm
- zone of inhibition at 5 µg/disc (Rhizopus arrhizus [13]): 21 mm
- zone of inhibition at 5 µg/disc (Rhizopus arrhizus [14]): 22 mm
- zone of inhibition at 5 µg/disc (Rhizopus arrhizus [15]): 22 mm
- zone of inhibition at 5 µg/disc (Rhizopus arrhizus [16]): 25 mm
- zone of inhibition at 5 µg/disc (Rhizopus arrhizus [17]): 15 mm
- zone of inhibition at 5 µg/disc (Rhizopus arrhizus [18]): 25 mm
- zone of inhibition at 5 µg/disc (Rhizopus arrhizus [19]): 18 mm
- zone of inhibition at 5 µg/disc (Rhizopus arrhizus [20]): 15 mm
- zone of inhibition at 5 µg/disc (Rhizopus arrhizus [21]): 15 mm
- zone of inhibition at 5 µg/disc (Rhizopus arrhizus [22]): 15 mm
- MFC (Rhizopus arrhizus [23]): 4 µg/mL (≈ 5.71 µM)
- MFC (Rhizopus arrhizus [24]): > 16 µg/mL
- MFC (Rhizopus arrhizus [25]): 1 µg/mL (≈ 1.43 µM)
- MFC (Rhizopus arrhizus [26]): 0.5 µg/mL (≈ 0.713 µM)
- MFC (Rhizopus arrhizus [27]): 0.5 µg/mL (≈ 0.713 µM)
- MFC (Rhizopus arrhizus [28]): > 16 µg/mL
- MFC (Rhizopus arrhizus [29]): 2 µg/mL (≈ 2.85 µM)
- MFC (Rhizopus arrhizus [30]): 0.5 µg/mL (≈ 0.713 µM)
- MFC (Rhizopus arrhizus [31]): > 16 µg/mL
- MFC (Rhizopus arrhizus [32]): 1 µg/mL (≈ 1.43 µM)
- MFC (Rhizopus arrhizus [33]): 16 µg/mL (≈ 22.8 µM)
- MFC (Rhizopus arrhizus [34]): > 16 µg/mL
- Activity (Rhizopus arrhizus [35]): Active
- Activity (Rhizopus arrhizus [36]): Active
- Activity (Rhizopus arrhizus [37]): inactive
